According to ChEMBL document CHEMBL3877308, “Design, synthesis and in vitro biological evaluation of oligopeptides targeting E. coli type I signal peptidase (LepB)” (Bioorg Med Chem, 2017):
Converted amounts (≈) assume the structure as drawn.

Columns and labels:
Signal peptidase I = Signal peptidase I (Escherichia coli K-12, UniProt P00803); assay: Inhibition of full length Escherichia coli His6-tagged LepB expressed in Escherichia coli C43(DE3) using dabcyl-VEVGGTATAGAFSRPGLE-(EDANS) as substrate preincubated for 10 mins followed by substrate addition measured for 2 hrs by FRET assay
Summary of the method: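 Enzyme extracted from the membrane fraction with 1% reduced Triton X-100 and purified by metal-chelation chromatography in 0.5% detergent. Enzyme (final ~50 nM) was pre-incubated with compound for 10 min at 22 °C. The linear rise in EDANS donor fluorescence (dabcyl acceptor) was then followed at 22 °C for 2 h. IC50 came from non-linear regression of sigmoidal rate-versus-concentration curves.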

[1] = target: Signal peptidase I (Escherichia coli K-12) (UniProt P00803); assay: Inhibition of full length Escherichia coli His6-tagged LepB expressed in Escherichia coli C43(DE3) assessed as residual activity at 2.5 uM using dabcyl-VEVGGTATAGAFSRPGLE-(EDANS) as substrate preincubated for 10 mins followed by substrate addition measured for 2 hrs by FRET assay relative to control
Summary of the method: (§1)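 Enzyme came from the membrane fraction, extracted with 1% reduced Triton X-100 and purified by metal-chelation chromatography in 0.5% detergent. FRET pair was dabcyl acceptor and EDANS donor. EcLepB (final about 50 nM) was pre-incubated with compound 10 min at 22 °C. Reaction was then run with 8 µM substrate, following the linear fluorescence increase at 22 °C for 2 h.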

[2] = target: Signal peptidase I (Escherichia coli K-12) (UniProt P00803); assay: Inhibition of full length Escherichia coli His6-tagged LepB expressed in Escherichia coli C43(DE3) assessed as residual activity at 5 uM using dabcyl-VEVGGTATAGAFSRPGLE-(EDANS) as substrate preincubated for 10 mins followed by substrate addition measured for 2 hrs by FRET assay relative to control; summary of the method: as §1
[3] = target: Signal peptidase I (Escherichia coli K-12) (UniProt P00803); assay: Inhibition of full length Escherichia coli His6-tagged LepB expressed in Escherichia coli C43(DE3) at 100 uM using dabcyl-VEVGGTATAGAFSRPGLE-(EDANS) as substrate preincubated for 10 mins followed by substrate addition measured for 2 hrs by FRET assay relative to control; summary of the method: as §1
[4] = target: Signal peptidase I (Escherichia coli K-12) (UniProt P00803); assay: Inhibition of full length Escherichia coli His6-tagged LepB expressed in Escherichia coli C43(DE3) assessed as residual activity at 10 uM using dabcyl-VEVGGTATAGAFSRPGLE-(EDANS) as substrate preincubated for 10 mins followed by substrate addition measured for 2 hrs by FRET assay relative to control; summary of the method: as §1
[5] = target: Signal peptidase I (Escherichia coli K-12) (UniProt P00803); assay: Inhibition of full length Escherichia coli His6-tagged LepB expressed in Escherichia coli C43(DE3) assessed as residual activity at 0.002 uM using dabcyl-VEVGGTATAGAFSRPGLE-(EDANS) as substrate preincubated for 10 mins followed by substrate addition measured for 2 hrs by FRET assay relative to control; summary of the method: as §1
[6] = target: Signal peptidase I (Escherichia coli K-12) (UniProt P00803); assay: Inhibition of full length Escherichia coli His6-tagged LepB expressed in Escherichia coli C43(DE3) assessed as residual activity at 0.005 uM using dabcyl-VEVGGTATAGAFSRPGLE-(EDANS) as substrate preincubated for 10 mins followed by substrate addition measured for 2 hrs by FRET assay relative to control; summary of the method: as §1
[7] = target: Signal peptidase I (Escherichia coli K-12) (UniProt P00803); assay: Inhibition of full length Escherichia coli His6-tagged LepB expressed in Escherichia coli C43(DE3) assessed as residual activity at 1.25 uM using dabcyl-VEVGGTATAGAFSRPGLE-(EDANS) as substrate preincubated for 10 mins followed by substrate addition measured for 2 hrs by FRET assay relative to control; summary of the method: as §1
[8] = target: Signal peptidase I (Escherichia coli K-12) (UniProt P00803); assay: Inhibition of full length Escherichia coli His6-tagged LepB expressed in Escherichia coli C43(DE3) assessed as residual activity at 0.625 uM using dabcyl-VEVGGTATAGAFSRPGLE-(EDANS) as substrate preincubated for 10 mins followed by substrate addition measured for 2 hrs by FRET assay relative to control; summary of the method: as §1
[9] = target: Signal peptidase I (Escherichia coli K-12) (UniProt P00803); assay: Inhibition of full length Escherichia coli His6-tagged LepB expressed in Escherichia coli C43(DE3) assessed as residual activity at 0.313 uM using dabcyl-VEVGGTATAGAFSRPGLE-(EDANS) as substrate preincubated for 10 mins followed by substrate addition measured for 2 hrs by FRET assay relative to control; summary of the method: as §1
[10] = target: Signal peptidase I (Escherichia coli K-12) (UniProt P00803); assay: Inhibition of full length Escherichia coli His6-tagged LepB expressed in Escherichia coli C43(DE3) assessed as residual activity at 0.156 uM using dabcyl-VEVGGTATAGAFSRPGLE-(EDANS) as substrate preincubated for 10 mins followed by substrate addition measured for 2 hrs by FRET assay relative to control; summary of the method: as §1
[11] = target: Signal peptidase I (Escherichia coli K-12) (UniProt P00803); assay: Inhibition of full length Escherichia coli His6-tagged LepB expressed in Escherichia coli C43(DE3) assessed as residual activity at 0.078 uM using dabcyl-VEVGGTATAGAFSRPGLE-(EDANS) as substrate preincubated for 10 mins followed by substrate addition measured for 2 hrs by FRET assay relative to control; summary of the method: as §1
[12] = target: Signal peptidase I (Escherichia coli K-12) (UniProt P00803); assay: Inhibition of full length Escherichia coli His6-tagged LepB expressed in Escherichia coli C43(DE3) assessed as residual activity at 0.039 uM using dabcyl-VEVGGTATAGAFSRPGLE-(EDANS) as substrate preincubated for 10 mins followed by substrate addition measured for 2 hrs by FRET assay relative to control; summary of the method: as §1
[13] = target: Signal peptidase I (Escherichia coli K-12) (UniProt P00803); assay: Inhibition of full length Escherichia coli His6-tagged LepB expressed in Escherichia coli C43(DE3) assessed as residual activity at 0.02 uM using dabcyl-VEVGGTATAGAFSRPGLE-(EDANS) as substrate preincubated for 10 mins followed by substrate addition measured for 2 hrs by FRET assay relative to control; summary of the method: as §1
[14] = target: Signal peptidase I (Escherichia coli K-12) (UniProt P00803); assay: Inhibition of full length Escherichia coli His6-tagged LepB expressed in Escherichia coli C43(DE3) assessed as residual activity at 0.01 uM using dabcyl-VEVGGTATAGAFSRPGLE-(EDANS) as substrate preincubated for 10 mins followed by substrate addition measured for 2 hrs by FRET assay relative to control; summary of the method: as §1
[15] = target: Signal peptidase I (Escherichia coli K-12) (UniProt P00803); assay: Inhibition of full length Escherichia coli His6-tagged LepB expressed in Escherichia coli C43(DE3) assessed as residual activity at 0.001 uM using dabcyl-VEVGGTATAGAFSRPGLE-(EDANS) as substrate preincubated for 10 mins followed by substrate addition measured for 2 hrs by FRET assay relative to control; summary of the method: as §1
[16] = target: Signal peptidase I (Escherichia coli K-12) (UniProt P00803); assay: Inhibition of full length Escherichia coli His6-tagged LepB expressed in Escherichia coli C43(DE3) assessed as residual activity at 0.0005 uM using dabcyl-VEVGGTATAGAFSRPGLE-(EDANS) as substrate preincubated for 10 mins followed by substrate addition measured for 2 hrs by FRET assay relative to control; summary of the method: as §1
Escherichia coli [17] = assay: Antibacterial activity against wild type Escherichia coli ATCC 25922 after 16 to 20 hrs by broth microdilution assay; type: functional
Summary of the method: (§2)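 MIC by broth microdilution in cation-adjusted Mueller-Hinton II medium, following EUCAST and CLSI guidelines; panel of Gram-negative strains plus S. aureus ATCC 29213.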

Escherichia coli [18] = assay: Antibacterial activity against Escherichia coli CH3130 harboring tolC deletion mutant after 16 to 20 hrs by broth microdilution assay; type: functional
Summary of the method: (§3)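 Broth microdilution MIC in cation-adjusted Mueller-Hinton II medium, following EUCAST and CLSI guidelines; tested on a panel of Gram-negative strains plus S. aureus ATCC 29213 (wild-type).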

Escherichia coli [19] = assay: Antibacterial activity against Escherichia coli D22 harboring lpxC mutant after 16 to 20 hrs by broth microdilution assay; type: functional; summary of the method: as §3
Pseudomonas aeruginosa [20] = assay: Antibacterial activity against wild type Pseudomonas aeruginosa PAO1 after 16 to 20 hrs by broth microdilution assay; type: functional; summary of the method: as §2
Pseudomonas aeruginosa [21] = assay: Antibacterial activity against wild type Pseudomonas aeruginosa PAO750 harboring efflux defective mutant after 16 to 20 hrs by broth microdilution assay; type: functional; summary of the method: as §3
Klebsiella pneumoniae = assay: Antibacterial activity against wild type Klebsiella pneumoniae […] after 16 to 20 hrs by broth microdilution assay; type: functional; summary of the method: as §2
Staphylococcus aureus = assay: Antibacterial activity against wild type Staphylococcus aureus ATCC 29213 after 16 to 20 hrs by broth microdilution assay; type: functional; summary of the method: as §2
Acinetobacter baumannii = assay: Antibacterial activity against wild type Acinetobacter baumannii ATCC 19606 after 16 to 20 hrs by broth microdilution assay; type: functional; summary of the method: as §2
[22] = Cytotoxicity against human HepG2 cells assessed as reduction in cell viability after 72 hrs by fluorescein diacetate dye based fluorometric microculture assay; type: toxicity
Summary of the method: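 FMCA on HepG2 cells read at 72 h. Survival index (%) is fluorescence in test wells as percent of control cultures, with blank values subtracted. IC50 was obtained by non-linear regression of log concentration-effect curves.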

[23] = Hemolytic activity against human RBC at 100 uM after 45 mins by spectrophotometric method relative to control; type: ADME, cell-based, Erythrocyte; settings: red blood cells (RBC), read-out: Activity
Summary of the method: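 Hemolysis was tested using red blood cells from heparinized human blood.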

Sequence of Signal peptidase I (Escherichia coli K-12) (P00803 whole entry): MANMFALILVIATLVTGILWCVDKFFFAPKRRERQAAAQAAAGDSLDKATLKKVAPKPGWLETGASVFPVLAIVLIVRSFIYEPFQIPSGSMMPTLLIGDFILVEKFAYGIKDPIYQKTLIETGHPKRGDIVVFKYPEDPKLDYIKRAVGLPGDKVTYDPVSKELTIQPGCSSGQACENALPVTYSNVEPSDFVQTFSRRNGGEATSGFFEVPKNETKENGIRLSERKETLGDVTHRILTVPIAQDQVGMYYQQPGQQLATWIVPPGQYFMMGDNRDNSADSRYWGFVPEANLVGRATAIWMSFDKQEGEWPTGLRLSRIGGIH
Sequence of Signal peptidase I (P00803 whole entry): as above

Question: Which IC50 (Signal peptidase I) does the source give for `CCCCCCc1ccc(-c2ccc(C(=O)N3CC(CN)C[C@H]3C(=O)N[C@H](C(=O)N[C@@H](C)C(=O)N[C@@H](CC(N)=O)C(=O)N[C@@H](C)B(O)O)[C@H](C)O)cc2)cc1` (some centres not stated) here?
Answer: Its IC50 is 0.006 µM.

Question: And the Activity [1]?
Answer: The Activity was 24.8%.

Question: What about the Activity [2] of the same molecule?
Answer: The Activity was 28.2%.

Question: What about the inhibition [3] of the same molecule?
Answer: The inhibition was over 50%.

Question: What about the Activity [4] of the same molecule?
Answer: Its Activity is 24.6%.

Question: And the Activity [5]?
Answer: Its Activity is 85.8%.

Question: What about the Activity [6] of the same molecule?
Answer: The Activity was 60.1%.

Question: And the Activity [7]?
Answer: Its Activity is 28.4%.

Question: What about the Activity [8] of the same molecule?
Answer: The Activity was 25.1%.

Question: And the Activity [9]?
Answer: The Activity was 25.3%.

Question: And the Activity [10]?
Answer: Its Activity is 27.4%.

Question: And the Activity [11]?
Answer: The Activity was 25.7%.

Question: What about the Activity [12] of the same molecule?
Answer: Its Activity is 27.7%.

Question: And the Activity [13]?
Answer: The Activity was 36.2%.

Question: And the Activity [14]?
Answer: The Activity was 51.8%.

Question: And the Activity [15]?
Answer: The Activity was 86.8%.

Question: And the Activity [16]?
Answer: The Activity was 88.8%.

Question: And the MIC (Escherichia coli [17])?
Answer: The MIC was 16 µg/mL (≈ 20.9 µM).

Question: And the MIC (Escherichia coli [18])?
Answer: Its MIC is 2 µg/mL (≈ 2.61 µM).

Question: And the MIC (Escherichia coli [19])?
Answer: Its MIC is 0.5 µg/mL (≈ 0.653 µM).

Question: What about the MIC (Pseudomonas aeruginosa [20]) of the same molecule?
Answer: Its MIC is 64 µg/mL (≈ 83.6 µM).

Question: What about the MIC (Pseudomonas aeruginosa [21]) of the same molecule?
Answer: Its MIC is 4 µg/mL (≈ 5.22 µM).

Question: What about the MIC (Klebsiella pneumoniae) of the same molecule?
Answer: The MIC was 8 µg/mL (≈ 10.4 µM).

Question: What about the MIC (Staphylococcus aureus) of the same molecule?
Answer: The MIC was 0.25 µg/mL (≈ 0.326 µM).

Question: What about the MIC (Acinetobacter baumannii) of the same molecule?
Answer: The MIC was 8 µg/mL (≈ 10.4 µM).

Question: What about the IC50 at 72 h [22] of the same molecule?
Answer: The IC50 at 72 h was 15.6 µM.

Question: What about the hemolysis at 0.75 h, 100 µM [23] of the same molecule?
Answer: Its hemolysis at 0.75 h, 100 µM is 2.5%.
